The list is not random: actives were taken first. Their share in the collection is about 1.8%.
SKN-1 inh: suppressors of acrylamide-induced Pgst-4::GFP reporter in worms, primary screen, SKN-1 inhibitor project, whole organism, uHTS, GFP/RFP fluorescence ratio, strain VP596. inhibition, % at 21.8 µM. C. elegans VP596 Pgst-4::GFP/RFP ratio, 24 h. AID 624304, 2012. 360,000 compounds, 0.49% hits;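 active = interference check ratio from 0.5 to 1.5 plus GFP to RFP signal ratio inhibition reaching or exceeding a fixed threshold, cut at about 30% in these data, passing the limit was not always enough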
MsrA act: bovine MsrA enzyme activators, primary screen, biochemical, absorbance, HTS; Methionine sulfoxide reductase A (Bos taurus); purified bovine MsrA, absorbance read-out; activation, % at 10.6 µM; 360,000 compounds, 0.3% hits; AID 602163, 2012; in the data active = activation above about 7.5%;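 note: 0% = vehicle and 100% = reference activator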
beta cell repl: inducers of MIN6 beta-cell proliferation, primary screen, ATP luminescence, uHTS; 330,000 compounds, 0.29% hits; MIN6 cells proliferation, ATPlite luminescence, 48 h; cells starved in 0.2% serum; 100% = growth in 10% serum; proliferation, % at 10 µM;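 active = compounds whose signal lies at least 3.5 SD above the mean of all wells on their plate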;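 note: 0% = DMSO-treated cells in low-serum medium and 100% = 10% serum control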
MsrA inhibitor: bovine MsrA enzyme inhibitors, primary screen, biochemical, absorbance, HTS; Methionine sulfoxide reductase A (Bos taurus); purified bovine MsrA, absorbance read-out; inhibition, % at 15.5 µM; 360,000 compounds, 0.75% hits; AID 651718, 2012; in the data active = inhibition above about 4.5%;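 note: 0% = vehicle wells with enzyme and 100% = reference inhibitor wells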
DAGLB inh: DAGLB lipase inhibitors, primary screen, biochemical, fluorescence, HTS; HEK293T DAGLB membrane lysate, EnzChek fluorogenic substrate; 340,000 compounds, 0.059% hits; inhibition, % at 5.17 µM; AID 504411, 2011; Diacylglycerol lipase-beta (Homo sapiens), Q8NCG7; in the data active = inhibition above about 34%;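 note: 0% = enzyme with vehicle and 100% = wells lacking enzyme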
Target sequence (Q8NCG7 whole entry, looked up): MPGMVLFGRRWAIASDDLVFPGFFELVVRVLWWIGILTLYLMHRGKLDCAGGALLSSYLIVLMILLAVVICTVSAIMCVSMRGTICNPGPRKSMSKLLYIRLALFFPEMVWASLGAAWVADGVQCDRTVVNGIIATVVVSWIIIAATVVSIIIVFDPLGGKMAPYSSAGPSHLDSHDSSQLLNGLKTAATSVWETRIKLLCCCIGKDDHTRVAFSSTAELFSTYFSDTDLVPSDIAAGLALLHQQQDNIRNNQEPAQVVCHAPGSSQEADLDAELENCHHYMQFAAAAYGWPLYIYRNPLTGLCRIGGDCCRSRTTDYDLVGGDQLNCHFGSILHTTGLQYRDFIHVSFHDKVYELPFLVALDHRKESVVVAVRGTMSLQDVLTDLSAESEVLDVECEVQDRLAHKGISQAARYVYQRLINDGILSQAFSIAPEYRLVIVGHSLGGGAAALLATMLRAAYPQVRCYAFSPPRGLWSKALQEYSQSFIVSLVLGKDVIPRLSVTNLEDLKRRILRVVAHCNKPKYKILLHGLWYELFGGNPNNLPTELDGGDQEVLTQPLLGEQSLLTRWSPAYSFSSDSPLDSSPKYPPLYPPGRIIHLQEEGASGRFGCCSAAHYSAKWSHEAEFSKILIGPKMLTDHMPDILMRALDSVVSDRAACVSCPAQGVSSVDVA
MT1-MMP act inh: blockers of MT1-MMP proenzyme processing, primary screen, HT1080 RFP-PRO-GFP cells, GFP/RFP fluorescence | Matrix metalloproteinase-14 (Homo sapiens), P50281 | GFP/RFP ratio fluorescence, overnight; percent of plate control window, DMSO zero | GFP/RFP ratio change, % at 20 µM | 360,000 compounds, 0.061% hits | AID 651647, 2012;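 active = GFP/RFP ratio change of at least 30% with cell ATP level not reduced by more than half and red fluorescence within 50% of control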
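Assay system: HT1080 RFP-PRO-GFP cells. Benchmarks: DMSO vehicle wells and RFP-L50D-GFP reporter cell wells. Times: overnight cell settling, then overnight compound exposure, 37 °C, 5% CO2. Compound: 20 µM single dose, 1% DMSO. Read-out basis: GFP/RFP fluorescence ratio.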
MsrA activ conf: bovine MsrA activators, retest, confirmation, biochemical, absorbance, HTS; shares compounds with MsrA act; purified bovine MsrA, absorbance read-out; activation, % at 10.6 µM; 1,000 compounds, 12% hits; AID 602270, 2012; in the data active = activation above about 4%;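 note: enzyme coupled to thioredoxin and thioredoxin reductase with NADPH; 0% = vehicle wells and 100% = reference activator wells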
Active calls of the source: *; nt = no result shown; ! = a repeat was not active.

SMILES	SKN-1 inh	MsrA act	beta cell repl	MsrA inhibitor	DAGLB inh	MT1-MMP act inh	MsrA activ conf
CCc1nnc(N2C(=O)c3ccccc3C2(O)c2ccccc2)s1 (stereo not drawn)	8	-1	1	-1	-1	0	nt
COc1cccc(C2=CC(c3cccc(OC)c3OC(F)F)n3nnnc3N2)c1 (stereo not drawn)	6	-1	-5	3	-1	0	nt
CSc1ccc(S(=O)(=O)Nc2ccc3c4c(cccc24)CC3)cc1	-2	11*	-6	0	-4	-8	0
COc1cc(C(=O)OCC(=O)N2CCC(C)CC2)cc2c1OCCO2	2	-2	-2	0	-1	4	nt
O=[N+]([O-])c1ccc(N/N=C/c2cn(Cc3ccc(F)cc3)c3ccccc23)nc1	10	17*	nt	-1	3	-14	0
Cc1occc1C(=O)Nc1sccc1C(N)=O	4	-5	2	0	0	1	nt
CCOC(=O)CC(NC(=O)c1cccc2c1C(=O)N(Cc1cccnc1)C2)c1ccc(OCC)c(OC)c1 (stereo not drawn)	-10	8.6*	-3	-1	0	-1	3
O=C(/C=C/Nc1ccccc1O)c1ccco1	6	-3	-3	1	1	-12	nt
COc1ccc(/C=N/NC(=S)Nc2ccccc2)cc1COc1ccc(Br)cc1	15	-4	-6	2	-2	7	nt
Cc1ccc(C(=O)Nc2nnc(C)s2)o1	1	0	-1	2	0	0	nt
CC(C)c1ccc(C(=O)CSc2ncn[nH]2)cc1	-1	14*	-2	-1	-2	10	-2
Cc1c(NC(=O)N2CCCCCC2)c(=O)n(-c2ccccc2)n1C	-12	8.4*	-3	2	1	1	-4
CCN1C(=O)/C(=C/C=C2/Sc3ccc4ccccc4c3N2CCO)SC1=S	31	-4	-1	0	0	29	nt
CC1=C(C(=O)OC2CCCCCCC2)C(c2cccc(O)c2)NC(=O)N1 (stereo not drawn)	3	8.9*	-1	0	2	-4	-1
Cc1cccc(OCCC(=O)OC(C)C(=O)Nc2ccc(Cl)cn2)c1 (stereo not drawn)	4	15*	10	0	-7	2	-2
COc1ccc(C(=O)Nc2nc(C)c(C(=O)N(C)C)s2)cc1OC	12	1	-1	2	0	-2	nt
CCCCN(C(=O)c1cc(Cl)nc2ccccc12)c1c(N)n(Cc2ccccc2)c(=O)[nH]c1=O	-10	12*	-5	0	17	0	0
S=c1nc(-c2cccc(Br)c2)[nH][nH]1	26	9.8*	-4	1	-4	6	6.1*
Cc1ccc(NS(=O)(=O)c2cc(C(N)=O)ccc2C)cc1	-15	-2	2	0	-2	2	nt
Cc1ccc(Cl)cc1NC(=O)CCCN1C(=O)c2cccnc2C1=O	8	-2	-2	-2	3	8	nt
C1CCc2nc3c(nc2C1)CCCC3	3	17*	0	-1	-4	-1	-4
CC1=C(C(=O)OCC2CCCCC2)C(c2cccc(O)c2)NC(=O)N1 (stereo not drawn)	25	0	1	nt	1	-7	nt
CCOC(=O)C1(CCOc2ccccc2)CCN(Cc2cccc(OC)c2O)CC1	12	-2	-3	-1	-1	3	nt
COc1ccc(S(=O)(=O)NC(CC(=O)NCCc2ccc(OC)c(OC)c2)C(C)C)cc1 (stereo not drawn)	-4	13*	4	-1	0	6	0
Cc1ccccc1C(=O)NNC(=S)NC(=O)COc1ccccc1	6	13*	-3	0	2	6	0
SMILES	SKN-1 inh	MsrA act	beta cell repl	MsrA inhibitor	DAGLB inh	MT1-MMP act inh	MsrA activ conf
O=C(CSc1nc2ccccc2c(=O)n1-c1ccc(Cl)cc1)N/N=C/C=C/c1ccccc1[N+](=O)[O-]	2	8.1*	0	0	2	4	-4
COc1cc(C(C)=O)ccc1OCC(O)CNCC1(N2CCCCC2)CCCCC1 (stereo not drawn)	4	19*	-1	1	-1	3	0
O=S(=O)(Nc1cc(Sc2cccc3cccnc23)c(O)c2ccccc12)c1ccc(F)cc1	nt	nt	nt	2	nt	nt	nt
COc1cccc(C(=O)Nc2cccc3ccccc23)c1	-18	20*	-2	1	-1	-3	-1
CS(=O)(=O)c1cc([N+](=O)[O-])c(Sc2nc3ccccc3[nH]2)c([N+](=O)[O-])c1	-16	8.0*	-6	-1	3	-1	10*
COCc1[nH]nc2c1C(c1ccc(F)cc1)N(c1ccccc1)C2=O (stereo not drawn)	nt	nt	nt	0	nt	nt	nt
COc1ccccc1Cc1c(-c2cccc(Br)c2)nc2ccc(C)cn12	nt	nt	nt	1	nt	nt	nt
NS(=O)(=O)c1ccc(NC(=O)COC(=O)c2ccc([N+](=O)[O-])s2)cc1	-1	28*	3	2	3	12	12*
COc1cc2c(cc1OC)C(C1C(=O)CCCC1=O)N(C(=O)CCl)CC2 (stereo not drawn)	4	-2	0	0	1	7	nt
CCCN(C(=O)c1cn(CCC)c2ccccc12)c1ccc(Oc2cccnc2)cc1	nt	nt	nt	0	nt	nt	nt
O=C1c2ccccc2C(=O)c2[nH]c(=O)[nH]c21	8	15*	-5	1	0	-7	4
COc1ccc(C(CNC(=O)c2ccc(NS(=O)(=O)c3ccc(F)c(C)c3)cc2)N2CCOCC2)cc1 (stereo not drawn)	-1	2	7	1	4	1	nt
CC(c1nnnn1C1CCCCC1)N(Cc1ccccc1)Cc1cccnc1 (stereo not drawn)	-20	11*	2	1	-1	1	1
CCOC(=O)C1CCCN(CCCc2ccccc2)C1 (stereo not drawn)	0	14*!	4	0	0	3	-1
CCCN1CCN(C(=O)c2noc3c2COc2ccc(C)cc2-3)CC1	44	8.0*	3	0	-9	4	-2
CCCCn1c(N)c(N(CCOC)C(=O)c2ccc(S(=O)(=O)N3CCCCCC3)cc2)c(=O)[nH]c1=O	3	-4	-2	0	0	1	nt
Cc1ccc(S(=O)(=O)NC(=O)NCCc2ccccc2)cc1	3	-1	1	-2	3	-4	nt
O=[N+]([O-])c1cnccc1Nc1ccccc1	21	2	1	2	-1	-8	nt
COc1cc(Cl)c(CNC[C@H]2O[C@@H](n3ccc(=O)[nH]c3=O)[C@H](O)[C@@H]2O)c(Cl)c1O	10	10*	nt	0	-4	1	-1

Screens from PubChem.
